System in the first assay: not listed separately
Briefly: Antiplatelet aggregation activity against platelet-activating factor-induced pig platelet aggregation after 5 mins by aggregometer. The assay is classed as functional, cell-based. To be noted: Sus scrofa. In short, it runs like this:
(§1)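 Pig blood from six pigs was spun at 1000 rpm for 10 min to give PRP, then at 1500g for 10 min to give PPP. PRP was adjusted to 2 × 10⁸ platelets/mL with autologous PPP. Test agent or NS was added at final 100 µM–1 nM. Agonists were at final concentrations of ADP 10 µM, AA 350 µM, PAF 0.1 µM and thrombin 0.1 U/mL. Light-transmission peak was read at 37 °C over 5 min, in sextuplicate. IC50 was taken from the concentration–inhibition curve.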
What is called IC50 is the concentration that gives 50% inhibition. `NCCCC[C@H](N)C(=O)N1Cc2[nH]c3ccccc3c2C[C@H]1C(=O)O` displayed an IC50 of 17 nM.
Consider `NC(=O)CC[C@H](N)C(=O)N1Cc2[nH]c3ccccc3c2C[C@H]1C(=O)O`, for which half-maximal inhibition (IC50) required 17.2 nM. This IC50 and that of the compound before are within 1.5-fold of each other.
`NC(=O)C[C@H](N)C(=O)N1Cc2[nH]c3ccccc3c2C[C@H]1C(=O)O` showed a 50% inhibitory concentration (IC50) of 16.2 nM. This IC50 and that of the compound before are within 1.5-fold of each other.
As to `NCC(=O)N1Cc2[nH]c3ccccc3c2C[C@H]1C(=O)O`, half-maximal inhibition (IC50) was put at 16.8 nM. The IC50 values of the last two compounds are within 1.5-fold of each other.
In turn, `N[C@@H](CS)C(=O)N1Cc2[nH]c3ccccc3c2C[C@H]1C(=O)O` displayed an IC50 of 14.7 nM.
For the compound `CSCC[C@H](N)C(=O)N1Cc2[nH]c3ccccc3c2C[C@H]1C(=O)O`, inhibition was half-maximal at 12.4 nM (IC50).

The test system of another assay is Platelet. Briefly: Ratio of IC50 for platelet-activating factor-induced pig platelet aggregation to IC50 for ADP-induced pig platelet aggregation.
Details: not given
The assay is classed as functional, Sus scrofa. Put shortly: (§2)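 Fold ratios of IC50 values. Each IC50 came from pig PRP (2 × 10⁸ platelets/mL) light-transmission aggregometry at 37 °C for 5 min, in sextuplicate, with final ADP 10 µM, AA 350 µM, PAF 0.1 µM or thrombin 0.1 U/mL.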
Turning to `NCCCC[C@H](N)C(=O)N1Cc2[nH]c3ccccc3c2C[C@H]1C(=O)O`, the Ratio IC50 worked out at 1.5.
On to `NC(=O)CC[C@H](N)C(=O)N1Cc2[nH]c3ccccc3c2C[C@H]1C(=O)O`, for which the Ratio IC50 was 2.2.
For `NC(=O)C[C@H](N)C(=O)N1Cc2[nH]c3ccccc3c2C[C@H]1C(=O)O`, the Ratio IC50 amounted to 1.8.
On to `NCC(=O)N1Cc2[nH]c3ccccc3c2C[C@H]1C(=O)O`, for which the Ratio IC50 is 2.
As for `N[C@@H](CS)C(=O)N1Cc2[nH]c3ccccc3c2C[C@H]1C(=O)O`, the Ratio IC50 was 2.1.
In the case of `CSCC[C@H](N)C(=O)N1Cc2[nH]c3ccccc3c2C[C@H]1C(=O)O`, the Ratio IC50 was 1.9.

For another assay, the system named is Rattus norvegicus. Kind of assay: Antithrombotic activity in Wistar rat arterioveinos cannula model assessed as reduction of thrombus weight at 100 nmol/kg, iv. It is filed as functional.
Details: not given
Put shortly:
(§3)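 Male Wistar rats, 250–300 g. Agents were dissolved in NS and kept on ice. Heparin sodium was injected into a thread-containing polyethylene cannula, then NS or agent was injected intravenously. The cannula joined the right carotid artery to the left jugular vein, and blood flowed through it for 15 min. Wet thrombus weight on the thread was recorded as mean ± SD, n = 12.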
For the compound `NCCCC[C@H](N)C(=O)N1Cc2[nH]c3ccccc3c2C[C@H]1C(=O)O`, the Thrombus weight came to 16.54 mg.
The same measure, in the same setting: for `NC(=O)CC[C@H](N)C(=O)N1Cc2[nH]c3ccccc3c2C[C@H]1C(=O)O` the value was 17.3 mg; for `NC(=O)C[C@H](N)C(=O)N1Cc2[nH]c3ccccc3c2C[C@H]1C(=O)O`, 16.34 mg.
`NCC(=O)N1Cc2[nH]c3ccccc3c2C[C@H]1C(=O)O`: the Thrombus weight came to 19.29 mg.
Still for that read-out and setting: the result for `N[C@@H](CS)C(=O)N1Cc2[nH]c3ccccc3c2C[C@H]1C(=O)O` reads 15.25 mg; that for `CSCC[C@H](N)C(=O)N1Cc2[nH]c3ccccc3c2C[C@H]1C(=O)O`, 13 mg.

Another assay concerns Rattus norvegicus. Briefly: Antithrombotic activity in Wistar rat arterioveinos cannula model assessed as reduction of thrombus weight at 100 nmol/kg, po. The assay is classed as functional.
Details: not given
Put shortly: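 Male Wistar rats received agent in NS, or NS alone, orally. Blood then passed from the right carotid artery to the left jugular vein through a thread-containing polyethylene cannula for 15 min. Wet thrombus weight was reported as mean ± SD, n = 12.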
For the compound `CSCC[C@H](N)C(=O)N1Cc2[nH]c3ccccc3c2C[C@H]1C(=O)O`, the Activity is given as 13.49 mg.

Another assay concerns Platelet. Kind of assay: Ratio of TCCA IC50 to compound IC50 for ADP-induced pig platelet aggregation. The assay is classed as functional, Sus scrofa.
Details: not given
In short, it runs like this:
as §2
As for `NCCCC[C@H](N)C(=O)N1Cc2[nH]c3ccccc3c2C[C@H]1C(=O)O`, the “Ratio IC50” value is listed as 63.
The same measure, in the same setting: for `NC(=O)CC[C@H](N)C(=O)N1Cc2[nH]c3ccccc3c2C[C@H]1C(=O)O` the value was 91; for `NC(=O)C[C@H](N)C(=O)N1Cc2[nH]c3ccccc3c2C[C@H]1C(=O)O`, 76; for `NCC(=O)N1Cc2[nH]c3ccccc3c2C[C@H]1C(=O)O`, 82.
For the compound `N[C@@H](CS)C(=O)N1Cc2[nH]c3ccccc3c2C[C@H]1C(=O)O`, the Ratio IC50 was determined as 99.
The same measure, in the same setting: the result for `CSCC[C@H](N)C(=O)N1Cc2[nH]c3ccccc3c2C[C@H]1C(=O)O` reads 108.

The subject of the next assay is Rattus norvegicus. Briefly: Antithrombotic activity in Wistar rat arterioveinos cannula model assessed as reduction of thrombus weight at 1 nmol/kg, iv. It is filed as functional.
Details: not given
In short, it runs like this: as §3
For the compound `CSCC[C@H](N)C(=O)N1Cc2[nH]c3ccccc3c2C[C@H]1C(=O)O`, the Activity amounted to 22.59 mg.

System in another assay: not listed separately
Kind of assay: Antiplatelet aggregation activity against thrombin-induced pig platelet aggregation after 5 mins by aggregometer. The assay is classed as functional, cell-based. The conditions noted are these: Sus scrofa. In short, it runs like this: as §1
`NCCCC[C@H](N)C(=O)N1Cc2[nH]c3ccccc3c2C[C@H]1C(=O)O` returned an IC50 of 33.4 nM.
`NC(=O)CC[C@H](N)C(=O)N1Cc2[nH]c3ccccc3c2C[C@H]1C(=O)O`: half-maximal inhibition (IC50) was put at 30.1 nM.
`NC(=O)C[C@H](N)C(=O)N1Cc2[nH]c3ccccc3c2C[C@H]1C(=O)O` returned a half-maximal inhibitory concentration (IC50) of 30 nM. The IC50 values of the last two compounds are within 1.5-fold of each other.
For `NCC(=O)N1Cc2[nH]c3ccccc3c2C[C@H]1C(=O)O`, 31.9 nM corresponded to half-maximal inhibition (IC50).
The compound `N[C@@H](CS)C(=O)N1Cc2[nH]c3ccccc3c2C[C@H]1C(=O)O` displayed an IC50 of 27.6 nM.
`CSCC[C@H](N)C(=O)N1Cc2[nH]c3ccccc3c2C[C@H]1C(=O)O` gave an IC50 of 25.3 nM.

The test system of another assay is Rattus norvegicus. Kind of assay: Antithrombotic activity in Wistar rat arterioveinos cannula model assessed as reduction of thrombus weight at 10 nmol/kg, iv. It is filed as functional.
Details: not given
Put shortly:
as §3
With `CSCC[C@H](N)C(=O)N1Cc2[nH]c3ccccc3c2C[C@H]1C(=O)O`, the Activity is given as 17.67 mg.

System in the next assay: not listed separately
Briefly: Antiplatelet aggregation activity against arachidonic acid-induced pig platelet aggregation after 5 mins by aggregometer. It is filed as functional, cell-based. The conditions noted are these: Sus scrofa. Put shortly: as §1
Turning to `NCCCC[C@H](N)C(=O)N1Cc2[nH]c3ccccc3c2C[C@H]1C(=O)O`, half-maximal inhibition (IC50) required 30.1 nM.
For `NC(=O)CC[C@H](N)C(=O)N1Cc2[nH]c3ccccc3c2C[C@H]1C(=O)O`, half-maximal inhibition (IC50) was put at 28.2 nM.
`NC(=O)C[C@H](N)C(=O)N1Cc2[nH]c3ccccc3c2C[C@H]1C(=O)O`: half-maximal inhibition (IC50) was put at 28.9 nM.
`NCC(=O)N1Cc2[nH]c3ccccc3c2C[C@H]1C(=O)O`: the IC50 is 26.5 nM.
For the compound `N[C@@H](CS)C(=O)N1Cc2[nH]c3ccccc3c2C[C@H]1C(=O)O`, it took 24.4 nM to reach half-maximal inhibition (IC50).
`CSCC[C@H](N)C(=O)N1Cc2[nH]c3ccccc3c2C[C@H]1C(=O)O` had an IC50 of 23.5 nM. This IC50 and that of the compound before are within 1.5-fold of each other.

In a further assay the test system is Platelet. Briefly: Ratio of IC50 for thrombin-induced pig platelet aggregation to IC50 for ADP-induced pig platelet aggregation. It is filed as functional, Sus scrofa.
Details: not given
Put shortly:
as §2
With `NCCCC[C@H](N)C(=O)N1Cc2[nH]c3ccccc3c2C[C@H]1C(=O)O`, the Ratio IC50 came out at 3.
As for `NC(=O)CC[C@H](N)C(=O)N1Cc2[nH]c3ccccc3c2C[C@H]1C(=O)O`, the Ratio IC50 is 3.9.
Consider `NC(=O)C[C@H](N)C(=O)N1Cc2[nH]c3ccccc3c2C[C@H]1C(=O)O`, for which the Ratio IC50 stood at 3.3.
Same read-out and setting: the result for `NCC(=O)N1Cc2[nH]c3ccccc3c2C[C@H]1C(=O)O` reads 3.7; that for `N[C@@H](CS)C(=O)N1Cc2[nH]c3ccccc3c2C[C@H]1C(=O)O`, 3.9; that for `CSCC[C@H](N)C(=O)N1Cc2[nH]c3ccccc3c2C[C@H]1C(=O)O`, 3.9.

System in a further assay: not listed separately
Kind of assay: Antiplatelet aggregation activity against ADP-induced pig platelet aggregation after 5 mins by aggregometer. It is filed as functional, cell-based. To be noted: Sus scrofa. Put shortly: as §1
For the compound `NCCCC[C@H](N)C(=O)N1Cc2[nH]c3ccccc3c2C[C@H]1C(=O)O`, the IC50 is 11.1 nM.
In turn, `NC(=O)CC[C@H](N)C(=O)N1Cc2[nH]c3ccccc3c2C[C@H]1C(=O)O` returned a half-maximal inhibitory concentration (IC50) of 7.7 nM.
`NC(=O)C[C@H](N)C(=O)N1Cc2[nH]c3ccccc3c2C[C@H]1C(=O)O` gave an IC50 of 9.19 nM.
The same measure, in the same setting: for `NCC(=O)N1Cc2[nH]c3ccccc3c2C[C@H]1C(=O)O` the value was 8.56 nM.
For `N[C@@H](CS)C(=O)N1Cc2[nH]c3ccccc3c2C[C@H]1C(=O)O`, 7.1 nM corresponded to half-maximal inhibition (IC50).
With `CSCC[C@H](N)C(=O)N1Cc2[nH]c3ccccc3c2C[C@H]1C(=O)O`, the IC50 turned out to be 6.5 nM.

A further assay deals with Platelet. Briefly: Ratio of IC50 for arachidonic acid-induced pig platelet aggregation to IC50 for ADP-induced pig platelet aggregation. The assay is classed as functional, Sus scrofa.
Details: not given
Put shortly: as §2
`NCCCC[C@H](N)C(=O)N1Cc2[nH]c3ccccc3c2C[C@H]1C(=O)O`: the “Ratio IC50” value was 2.7.
Consider `NC(=O)CC[C@H](N)C(=O)N1Cc2[nH]c3ccccc3c2C[C@H]1C(=O)O`, for which the Ratio IC50 was found to be 3.7.
As to `NC(=O)C[C@H](N)C(=O)N1Cc2[nH]c3ccccc3c2C[C@H]1C(=O)O`, the Ratio IC50 worked out at 3.2.
Same read-out and setting: for `NCC(=O)N1Cc2[nH]c3ccccc3c2C[C@H]1C(=O)O` the value was 3.1; for `N[C@@H](CS)C(=O)N1Cc2[nH]c3ccccc3c2C[C@H]1C(=O)O`, 3.4.
Same read-out and setting: the result for `CSCC[C@H](N)C(=O)N1Cc2[nH]c3ccccc3c2C[C@H]1C(=O)O` reads 3.6.

For the origin of these results see ChEMBL document CHEMBL1156185, “A class of 3S-2-aminoacyltetrahydro-beta-carboline-3-carboxylic acids: their facile synthesis, inhibition for platelet activation, and high in vivo anti-thrombotic potency” (J Med Chem, 2010).
